# Source: PubChem BioAssay
# An excerpt weighted towards active compounds, which were near 2.1% of everything screened.
# NOD2 RIPK2 PPI: NOD2-RIPK2 protein interaction inhibition; O43353; CHO BLA complementation NOD2-RIPK2, CCF4 ratio; inhibition, % at 4.98 µM; 360,000 tested, 0.38% active; AID 624267; in the data active = inhibition above about 21%;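 also: 0% = vehicle only and 100% = reference blocker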
# MC4R antagonist: blocks human MC4R cAMP signaling. P32245. inhibition, % at 6.5 µM. AID 540295. MC4R-expressing cells, MTII-stimulated cAMP, LANCE TR-FRET. 360,000 tested, 0.48% active;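 active = inhibition above its plate's cutoff, the mean of tested wells on that plate plus 3 SD, cut at about 29% in these data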;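 also: 0% = Melanotan II alone and 100% = Melanotan II plus saturating MCL0020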
#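 Material – human MC4R-expressing U2OS cells · Repeats – no replicates · Detection – TR-FRET with Eu-cAMP and labeled anti-cAMP, 671 nm · Times – compound 30 min, challenge 1 h, detection 1 h · Compound – single nominal compound dose of 6.5 µM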
# TLR9-MyD88 inh: TLR9-MyD88 interaction inhibition | Q9NR96+Q99836 | CHO BLA complementation TLR9-MyD88, CCF4 FRET ratio | 340,000 tested, 0.21% active | AID 504734 | inhibition, % at 4.98 µM;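 active = inhibition above the mean over all tested compounds plus 3 SD, cut at about 21% in these data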;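 also: 0% = DMSO only wells and 100% = clavulanate BLA inhibitor control wells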
# Target sequence (Q99836 whole entry, looked up): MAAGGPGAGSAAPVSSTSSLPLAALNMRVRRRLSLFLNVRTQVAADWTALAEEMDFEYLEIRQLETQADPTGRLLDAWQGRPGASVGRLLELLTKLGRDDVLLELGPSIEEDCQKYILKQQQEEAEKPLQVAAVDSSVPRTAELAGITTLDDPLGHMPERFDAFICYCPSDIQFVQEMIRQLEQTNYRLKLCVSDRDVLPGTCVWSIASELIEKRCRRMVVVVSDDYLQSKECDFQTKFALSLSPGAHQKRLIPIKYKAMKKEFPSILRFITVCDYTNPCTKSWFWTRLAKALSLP
# Target sequence (Q9NR96 whole entry, looked up): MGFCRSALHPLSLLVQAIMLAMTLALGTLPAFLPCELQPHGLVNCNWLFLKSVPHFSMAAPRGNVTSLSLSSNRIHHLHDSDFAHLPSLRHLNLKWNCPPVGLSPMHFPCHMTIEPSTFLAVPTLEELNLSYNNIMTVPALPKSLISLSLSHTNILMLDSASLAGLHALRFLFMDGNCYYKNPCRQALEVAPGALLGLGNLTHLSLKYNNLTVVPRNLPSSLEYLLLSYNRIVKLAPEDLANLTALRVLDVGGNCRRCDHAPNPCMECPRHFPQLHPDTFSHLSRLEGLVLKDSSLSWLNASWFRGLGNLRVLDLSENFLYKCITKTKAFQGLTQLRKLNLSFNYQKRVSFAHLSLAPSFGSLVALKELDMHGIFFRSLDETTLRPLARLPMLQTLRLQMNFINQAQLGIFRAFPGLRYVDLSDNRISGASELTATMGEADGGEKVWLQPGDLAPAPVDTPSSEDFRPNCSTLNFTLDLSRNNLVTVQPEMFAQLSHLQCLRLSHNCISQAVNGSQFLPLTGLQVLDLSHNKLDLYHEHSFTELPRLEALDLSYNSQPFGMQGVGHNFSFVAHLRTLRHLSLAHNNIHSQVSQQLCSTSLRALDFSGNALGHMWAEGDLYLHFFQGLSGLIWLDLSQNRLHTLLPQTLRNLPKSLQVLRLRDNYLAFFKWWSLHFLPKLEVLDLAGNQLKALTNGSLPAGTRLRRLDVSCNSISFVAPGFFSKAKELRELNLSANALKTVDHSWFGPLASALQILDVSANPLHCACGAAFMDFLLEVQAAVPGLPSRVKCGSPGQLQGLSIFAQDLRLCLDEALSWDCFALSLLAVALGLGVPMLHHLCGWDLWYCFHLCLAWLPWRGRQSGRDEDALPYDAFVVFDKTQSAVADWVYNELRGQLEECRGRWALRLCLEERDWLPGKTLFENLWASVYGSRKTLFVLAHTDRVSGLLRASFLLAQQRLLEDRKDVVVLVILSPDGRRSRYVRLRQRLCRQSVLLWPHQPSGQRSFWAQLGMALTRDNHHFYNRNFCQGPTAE
# MIN6 prolif-1: induces beta-cell replication in MIN6 cells | MIN6 cells proliferation, ATPlite luminescence, 48 h; cells starved in 0.2% serum; 100% = growth in 10% serum | proliferation, % at 10 µM | 330,000 tested, 0.29% active | AID 2380;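 active = compounds whose signal lies at least 3.5 SD above the mean of all wells on their plate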;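 also: 0% = DMSO-treated cells in low-serum medium and 100% = 10% serum control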
# TLR4-MyD88 BLA: inhibitors of human TLR4-MyD88 binding | HeLa CL3-4 TLR4/MyD88 BLA complementation, FRET ratio | 200,000 tested, 0.18% active | O00206+Q99836 | inhibition, % at 8.4 µM | AID 861; in the data active = inhibition above about 25%;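 also: 0% = vehicle and 100% = reference inhibitor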
# MC4R barr agon: human MC4R agonism via beta-arrestin. 360,000 tested, 0.98% active. AID 540308. activation, % at 8.9 µM. P32245. U2OS MC4R beta-arrestin complementation, luminescence; percent of melanotan II response, DMSO zero;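 active = activation above a per-plate cutoff, the mean activation of sample wells on that plate plus 3 SD, cut at about 8% in these data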
# TLR4 MyD88 cnf: TLR4-MyD88 interaction inhibition confirmed. shares compounds with TLR4-MyD88 BLA. HeLa CL3-4 BLA complementation, CCF4 FRET ratio. AID 941. 350 tested, 50% active. inhibition, % at 8.4 µM;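 active = mean inhibition across three repeat runs above about 25% carried over from the earlier screen, limit read from the data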;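 also: plate controls were DMSO only for no effect and clavulanic acid blocking BLA at full dose for full effect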
# BLA inhibitor ct: beta-lactamase inhibition flagged in TLR4-MyD88 counter-screen | shares compounds with TLR4-MyD88 BLA | HeLa BLA reporter, CCF4 FRET ratio | inhibition, % at 8.4 µM | 350 tested, 63% active;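 active = mean inhibition over three repeats above about 26% taken from the earlier screen, limit read from the data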;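 also: HeLa cells stably expressing beta-lactamase reporter as counterscreen for TLR4-MyD88 inhibitors; 0% = DMSO and 100% = clavulanic acid full inhibition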
# MIN6 prolif-2: confirmation of inducers of beta-cell replication in MIN6 cells | shares compounds with MIN6 prolif-1 | MIN6 beta-cell proliferation, ATPlite luminescence, 48 h; cells kept in 0.2% serum; scaled between 0.2% and 10% serum | proliferation increase, % at 50 µM | 920 tested, under 10 active;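 active = proliferation increase above 40% at any of the four tested concentrations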
# TLR9-MyD88 conf: TLR9-MyD88 interaction inhibition, confirmation | shares compounds with TLR9-MyD88 inh | CHO TLR9/MyD88 BLA complementation, CCF4 FRET ratio | inhibition, % at 4.98 µM | 680 tested, 51% active | AID 540250;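 active = mean inhibition across three repeats above about 21% taken from the earlier screen, limit read from the data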;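 also: blue over green emission ratio reports constitutive TLR9 MyD88 association via BLA complementation; 0% = DMSO vehicle wells and 100% = clavulanate BLA inhibitor wells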
# BLA counter-1: beta-lactamase reporter inhibition, counter-screen artifact; shares compounds with TLR9-MyD88 inh; CHO-BLA cells, CCF4 FRET ratio, BLA reporter; inhibition, % at 4.98 µM; 680 tested, 7% active;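 active = mean inhibition above a 50% cutoff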;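 also: counterscreen of TLR9-MyD88 hits on CMV-driven BLA in CHO-K1 cells; 0% = DMSO alone and 100% = clavulanate blocking BLA; higher means less blue over green ratio so more BLA blockade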
# TLR9 CHO tox: counter-screen for TLR9-MyD88 inhibitors: cytotoxicity in CHO cells; shares compounds with TLR9-MyD88 inh; 680 tested, 39% active; luminescence; inhibition, % at 4.98 µM; in the data active = inhibition above about 11%
# cAMP nonselect: counter-screen for MC4R antagonists: nonselective cAMP signaling inhibitors | shares compounds with MC4R antagonist | parental U2OS, forskolin cAMP, LANCE TR-FRET | inhibition, % at 6.5 µM | 1,600 tested, 26% active | AID 602193;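 active = mean inhibition over triplicates above the low-control well mean plus 3 SD, set per campaign, cut at about 13% in these data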;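 also: signal is single emission at 671 nm which falls as cellular cAMP rises; 0% = forskolin-stimulated wells and 100% = buffer without forskolin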
# MC4R cAMP antag: human MC4R cAMP antagonism confirmation; shares compounds with MC4R antagonist; MC4R-expressing cells, MTII-stimulated cAMP, TR-FRET; inhibition, % at 6.5 µM; 1,600 tested, 27% active; in the data active = inhibition above about 29%;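 also: 0% = agonist stimulated wells alone and 100% = agonist stimulated wells plus saturating reference antagonist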
# NOD2-RIPK2 conf: NOD2-RIPK2 interaction inhibition confirmed; shares compounds with NOD2 RIPK2 PPI; CHO cells, NOD2-RIPK2 BLA complementation, CCF4 FRET; inhibition, % at 4.98 µM; 1,200 tested, 70% active;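 active = mean inhibition across replicates above a set limit taken from the earlier primary screen, cut at about 21% in these data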;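 also: 0% = DMSO-only wells and the high end = clavulanate BLA-blocked wells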
# BLA counter-2: counter-screen for NOD2-RIPK2 interaction inhibitors: BLA reporter | shares compounds with NOD2 RIPK2 PPI | CHO BLA reporter, CCF4 FRET ratio, counterscreen | inhibition, % at 4.98 µM | 1,200 tested, 57% active;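 active = mean inhibition above the low-control mean inhibition plus three low-control SD, cut at about 11% in these data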;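 also: 0% = DMSO only wells and 100% = clavulanate high control wells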
# * hit, by the source's call; . = no result given.
SMILES,NOD2 RIPK2 PPI,MC4R antagonist,TLR9-MyD88 inh,MIN6 prolif-1,TLR4-MyD88 BLA,MC4R barr agon,TLR4 MyD88 cnf,BLA inhibitor ct,TLR9-MyD88 conf,BLA counter-1,TLR9 CHO tox,NOD2-RIPK2 conf,BLA counter-2,others
CC(C)n1nc(C(=O)N2CCN(S(=O)(=O)c3cccs3)CC2)c2ccccc2c1=O,.,.,.,0.4,.,.,.,.,.,.,.,.,.,
CC(C)Oc1ccc(/C(O)=C2/C(=O)C(=O)N(CCN(C)C)C2c2cccs2)cc1 (centres undefined),-7.8,4.1,0.9,-3.9,0.1,-1.8,.,.,.,.,.,.,.,
O=C(COC(=O)c1c(F)cccc1F)Nc1ccc2[nH]c(=O)[nH]c2c1,-1.7,-0.3,3.9,0.4,-8.9,1.2,.,.,.,.,.,.,.,
COc1ccc(-c2cc(C(=O)Nc3c(C)n(C)n(-c4ccccc4)c3=O)c3ccccc3n2)cc1,-12.6,4.3,-4.4,0.0,.,-0.5,.,.,.,.,.,.,.,
Cc1[nH]c2ccccc2c1/C=C/C(=O)c1ccccc1,43.5*,-13.1,40.2*,-0.8,27.3*,1.9,26.7*,48.9*,20.7,21.8,1.4,43.0*,48.5*,
O=C(Nc1ccccc1)C1(c2ccccc2)CC1(Cl)Cl (centres undefined),9.6,3.4,6.6,-3.1,-2.5,-2.5,.,.,.,.,.,.,.,
CCOC(=O)c1c(C)c2c(=O)[nH]cnc2n1-c1ccccc1,5.4,-28.7,-14.0,9.8*,.,-1.5,.,.,.,.,.,.,.,MIN6 prolif-2=11.5
CN1CCCc2cc3c(C(F)(F)F)cc(=O)oc3nc21,34.7*,-5.7,46.6*,-0.8,39.4*,0.3,36.5*,65.9*,37.7*,45.2,6.9,69.1*,72.7*,
O=C(Nc1oc2ccccc2c(=O)c1-c1ccc(Br)cc1)c1ccco1,-10.1,21.9,-12.2,-1.6,.,-2.3,.,.,.,.,.,.,.,
Cc1nn(C)c(C)c1N1C(=O)c2cccc3c(Br)ccc(c23)C1=O,56.0*,8.1,48.3*,-2.6,65.7*,-3.4,52.4*,92.1*,28.6*,32.7,5.8,51.3*,42.3*,
Nc1ccc(/C=C/C(=O)c2cccs2)cc1,30.0*,-9.8,22.6*,-4.2,25.2*,-0.8,16.9,36.6*,8.5,10.9,-2.6,40.1*,34.3*,
Cc1ccc(S(=O)(=O)N(C)CC(=O)N(C)CCOc2ccccc2)cc1,0.3,-4.0,-5.3,.,.,-0.8,.,.,.,.,.,.,.,
Cc1ccc(CNC(=O)COC(=O)c2ccc(S(=O)(=O)N3CCCCCC3)cc2)cc1,-20.1,7.7,4.8,-1.3,.,4.7,.,.,.,.,.,.,.,
C[C@@H]1CN([C@H](C)CO)C(=O)c2cc(Br)cnc2O[C@H]1CN(C)Cc1cccnc1,-3.9,9.7,5.4,.,.,-0.8,.,.,.,.,.,.,.,
CCCNC(=O)c1c(O)c2c([nH]c1=O)CCCC2,1.6,0.5,6.9,-2.4,-1.2,-1.2,.,.,.,.,.,.,.,
Cc1nnc(NC(=O)c2sc3ccccc3c2Cl)s1,-15.0,13.5,-4.8,-6.5,-1.9,-3.0,.,.,.,.,.,.,.,
Cc1ccc(-c2[nH]ncc2CN2CCN(C(=O)c3cccs3)CC2)cc1C,7.6,-0.5,2.9,-1.7,.,-0.4,.,.,.,.,.,.,.,
CCN(CC)c1ccc(/C=C/C(=O)c2ccc(Br)cc2)cc1,58.8*,0.3,34.5*,.,54.6*,-2.9,52.5*,73.5*,39.2*,46.6,-5.5,77.6*,79.0*,
COc1cc2c3nnc(-c4ccc(F)cc4)c-3cn(Cc3cccc(C)c3)c2cc1OC,55.0*,2.2,41.5*,-6.3,44.2*,0.2,14.2,59.9*,26.1*,43.7,-1.6,73.1*,75.3*,
CCN(CC)c1ccc2c(c1)oc(=O)c1c(Cl)cc(=O)oc12,62.1*,29.9*,49.9*,-6.6,79.8*,-1.6,86.8*,109.5*,50.9*,73.6*,73.1*,89.0*,83.9*,cAMP nonselect=6.7;MC4R cAMP antag=18.6
CC(=O)c1sc2nc(-c3ccc(C)cc3)c3c(c2c1N)CCCC3,35.6*,1.4,51.1*,-4.9,25.6*,0.5,31.7*,61.0*,41.3*,46.4,9.3,56.5*,67.8*,
Cc1ccc(-c2nc3sc(C(N)=O)c(N)c3c3c2CCCC3)cc1,1.1,-2.6,-2.4,0.0,8.5,2.2,.,.,.,.,.,.,.,
Cc1ccc(S(=O)(=O)N2CCN(C(=O)c3nn(C(C)C)c(=O)c4ccccc34)CC2)cc1C,7.8,-3.1,-1.6,5.4*,5.8,-0.9,.,.,.,.,.,.,.,MIN6 prolif-2=-5.3
O=C1CCC(C(=O)N2CCSCC2)CN1Cc1ccc(Cl)cc1 (centres undefined),-8.5,4.0,-9.4,26.6*,.,-2.5,.,.,.,.,.,.,.,MIN6 prolif-2=0.3
COc1cc2c3nnc(-c4ccc(F)cc4)c-3cn(Cc3ccc(C)cc3)c2cc1OC,50.6*,-0.1,26.6*,-6.3,47.7*,0.3,25.7*,81.2*,58.7*,61.1*,8.2,84.2*,85.7*,
Cc1nn(C)c(C)c1N1C(=O)c2cccc3c(N)ccc(c23)C1=O,34.0*,-15.1,29.0*,.,29.4*,-2.0,20.1,44.1*,15.2,19.2,2.8,43.9*,44.0*,
